These results are taken from ChEMBL document CHEMBL4477211, “Synthesis and Investigation of Tetrahydro-β-carboline Derivatives as Inhibitors of the Breast Cancer Resistance Protein (ABCG2)” (J Med Chem, 2016).

For data set [1], the target named is T1, Broad substrate specificity ATP-binding cassette transporter ABCG2 (Homo sapiens, UniProt Q9UNQ0).
T1 sequence (Q9UNQ0 whole entry): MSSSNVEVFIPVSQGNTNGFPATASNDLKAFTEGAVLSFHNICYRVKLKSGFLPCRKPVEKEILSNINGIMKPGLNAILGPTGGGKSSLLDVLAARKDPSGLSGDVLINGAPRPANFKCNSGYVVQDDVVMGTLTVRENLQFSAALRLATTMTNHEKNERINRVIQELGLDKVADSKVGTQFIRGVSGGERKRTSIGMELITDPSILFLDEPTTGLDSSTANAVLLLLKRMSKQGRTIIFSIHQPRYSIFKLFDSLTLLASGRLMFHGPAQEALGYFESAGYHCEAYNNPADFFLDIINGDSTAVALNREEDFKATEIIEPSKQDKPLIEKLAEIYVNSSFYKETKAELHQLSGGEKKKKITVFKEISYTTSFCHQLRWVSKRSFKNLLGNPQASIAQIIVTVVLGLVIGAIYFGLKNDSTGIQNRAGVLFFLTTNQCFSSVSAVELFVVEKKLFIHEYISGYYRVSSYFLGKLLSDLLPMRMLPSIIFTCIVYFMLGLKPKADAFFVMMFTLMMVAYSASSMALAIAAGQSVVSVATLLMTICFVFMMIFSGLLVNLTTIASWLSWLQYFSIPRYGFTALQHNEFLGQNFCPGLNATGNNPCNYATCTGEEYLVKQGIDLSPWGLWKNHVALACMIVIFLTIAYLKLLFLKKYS
Put plainly: Inhibition of human ABCG2 expressed in baculovirus infected Sf9 cell membrane assessed as inhibition of vanadate sensitive ATPase activity at 1 uM after 20 mins by colorimetric method. The conditions noted are these: sf9, 20 min.

For data set [2], the target named is T1, Broad substrate specificity ATP-binding cassette transporter ABCG2. Put plainly: Inhibition of human ABCG2 expressed in MDCK2 cells assessed as reduction in Hoechst 33342 efflux pre-incubated for 30 mins before Hoechst 33342 addition and measured for 120 mins by microplate reader analysis. The format is cell-based. Conditions: read-out: IC50; call rule not given here. The procedure, abridged: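 Compound dilutions up to 10 µM (from 10 mM DMSO stocks) pre-incubated 30 min at 37 °C. Hoechst 33342 then added from 6 µM solution. Fluorescence (ex 355/em 460 nm) read each 60 s over 120 min.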

The target in another data set is T2, ABCG2 (Homo sapiens, UniProt Q9UNQ0).
T2 sequence (Q9UNQ0 whole entry): T1 sequence (Q9UNQ0 whole entry)
As to the kind of experiment: Ratio of IC50 for human ABCG2 expressed in baculovirus infected Sf9 cell membrane assessed as inhibition of vanadate sensitive quercetin-stimulated ATPase activity to IC50 for human ABCG2 expressed in baculovirus infected Sf9 cell membrane assessed as inhibition of vanadate sensitive basal ATPase activity. Conditions: read-out: Ratio IC50.

For data set [3], the target named is T1, Broad substrate specificity ATP-binding cassette transporter ABCG2. Put plainly: Inhibition of human ABCG2 expressed in baculovirus infected Sf9 cell membrane assessed as inhibition of vanadate sensitive basal ATPase activity after 20 mins by colorimetric method. The procedure, abridged: (§1)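 Cholesterol-loaded membranes from Sf9 cells infected with baculovirus carrying human wild-type ABCG2; 10 µg protein per reaction. Buffer: 40 mM MOPS-Tris pH 7.0, 50 mM KCl, 2 mM DTT, 0.5 mM EGTA-Tris, 5 mM azide, 1 mM ouabain. Started with 3.3 mM MgATP, 20 min at 37 °C, stopped with SDS. Pi measured by molybdate/ascorbate colour at 880 nm against K2HPO4 standard.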

Data set [4] shares this target. Put plainly: Reversal of human ABCG2-mediated resistance to SN-38 in human ABCG2 expressed MDCK2 cells assessed as reduction in SN-38 GI50 after 72 hrs by MTT assay. On the technique in general: Tetrazolium dyes change colour on reduction, which living cells bring about.
Data set [5] in a line: Cytotoxicity against wild-type MDCK2 cells assessed as reduction in cell viability after 72 hrs by MTT assay. Conditions: dog, wild-type MDCK2 (MDCK-II) cells. The format is cell-based, Canis lupus familiaris. The procedure, abridged:
(§2)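 MDCK II cells retrovirally transfected with human ABCG2-GFP cDNA, and wild-type MDCK II, in DMEM with 10% FBS. Seeded at 3 x 10^3 cells/well and attached 6 h at 37 °C, 5% CO2. Compounds up to 100 µM for 72 h. Controls were 10% DMSO and medium. MTT (5 mg/ml) added for 1 h, read at 570 nm minus 690 nm. Data normalised; GI50 from variable-slope sigmoidal fit.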

The target in data set [6] is T1, Broad substrate specificity ATP-binding cassette transporter ABCG2. As to the kind of experiment: Inhibition of human ABCG2 expressed in baculovirus infected Sf9 cell membrane assessed as inhibition of vanadate sensitive quercetin-stimulated ATPase activity after 20 mins by colorimetric method. The procedure, abridged: as §1
Another data set concerns the target ABCB1 (Homo sapiens, UniProt P08183). As to the kind of experiment: Inhibition of ABCB1 in human A2780/ADR cells assessed as reduction in calcein AM efflux at 10 uM pre-incubated for 30 mins before calcein AM addition and measured for 60 mins by microplate reader analysis relative to control. The format is cell-based. The conditions noted are these: probe calcein AM. In a few lines:
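Compound at 10 µM pre-incubated 30 min at 37 °C. Calcein AM added from 3.125 µM solution. Fluorescence (ex 485/em 520 nm) read every 60 s for 60 min.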

Data set [7] can be described thus: Cytotoxicity against MDCK2 cells expressing human ABCG2 assessed as reduction in cell viability after 72 hrs by MTT assay. The format is ADME, cell-based, Canis lupus familiaris. The conditions noted are these: dog, MDCK2 (MDCK-II) cells expressing human ABCG2. The procedure, abridged: as §2
Data set [8] is described as follows: Ratio of GI50 for MDCK2 cells expressing human ABCG2 to IC50 for human ABCG2 expressed in MDCK2 cells.
Data set [9] is described as follows: Ratio of GI50 for wild-type MDCK2 cells to IC50 for human ABCG2 expressed in MDCK2 cells.
A short description of data set [10]: Solubility in pH 7.4 Krebs-HEPES buffer assessed as absorbance value at 10 uM after 2 hrs by UV-visible spectrophotometric analysis relative to control. The format is physicochemical. Conditions: pH 7.4, 2 h. The procedure, abridged: (§3)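 10 µM test solutions prepared from DMSO stocks as for the Hoechst 33342 assay, in Krebs-HEPES pH 7.4. Absorbance at an absorption peak maximum recorded every 120 s for 2 h at room temperature by UV/visible spectrophotometer.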

A short description of data set [11]: Solubility in pH 7.4 Krebs-HEPES buffer at 10 uM after 2 hrs by UV-visible spectrophotometric analysis. The format is physicochemical. Conditions: pH 7.4, 2 h. The procedure, abridged:
as §3

In data set [12] the target is T1, Broad substrate specificity ATP-binding cassette transporter ABCG2. Put plainly: Inhibition of human ABCG2 expressed in MDCK2 cells assessed as reduction in pheophorbide A efflux pre-incubated for 30 mins before pheophorbide A addition and measured for 120 mins by flow cytometry. The conditions noted are these: read-out: IC50. (In general: A flow cytometer gives signals particle by particle.)

Data set [13] can be described thus: Solubility in pH 7.4 Krebs-HEPES buffer assessed as compound precipitation at 10 uM after 2 hrs by UV-visible spectrophotometric analysis. The format is physicochemical. Conditions: pH 7.4, 2 h. In a few lines: as §3

Each structure is given as a SMILES string.

Sequence of ABCB1 (P08183 whole entry): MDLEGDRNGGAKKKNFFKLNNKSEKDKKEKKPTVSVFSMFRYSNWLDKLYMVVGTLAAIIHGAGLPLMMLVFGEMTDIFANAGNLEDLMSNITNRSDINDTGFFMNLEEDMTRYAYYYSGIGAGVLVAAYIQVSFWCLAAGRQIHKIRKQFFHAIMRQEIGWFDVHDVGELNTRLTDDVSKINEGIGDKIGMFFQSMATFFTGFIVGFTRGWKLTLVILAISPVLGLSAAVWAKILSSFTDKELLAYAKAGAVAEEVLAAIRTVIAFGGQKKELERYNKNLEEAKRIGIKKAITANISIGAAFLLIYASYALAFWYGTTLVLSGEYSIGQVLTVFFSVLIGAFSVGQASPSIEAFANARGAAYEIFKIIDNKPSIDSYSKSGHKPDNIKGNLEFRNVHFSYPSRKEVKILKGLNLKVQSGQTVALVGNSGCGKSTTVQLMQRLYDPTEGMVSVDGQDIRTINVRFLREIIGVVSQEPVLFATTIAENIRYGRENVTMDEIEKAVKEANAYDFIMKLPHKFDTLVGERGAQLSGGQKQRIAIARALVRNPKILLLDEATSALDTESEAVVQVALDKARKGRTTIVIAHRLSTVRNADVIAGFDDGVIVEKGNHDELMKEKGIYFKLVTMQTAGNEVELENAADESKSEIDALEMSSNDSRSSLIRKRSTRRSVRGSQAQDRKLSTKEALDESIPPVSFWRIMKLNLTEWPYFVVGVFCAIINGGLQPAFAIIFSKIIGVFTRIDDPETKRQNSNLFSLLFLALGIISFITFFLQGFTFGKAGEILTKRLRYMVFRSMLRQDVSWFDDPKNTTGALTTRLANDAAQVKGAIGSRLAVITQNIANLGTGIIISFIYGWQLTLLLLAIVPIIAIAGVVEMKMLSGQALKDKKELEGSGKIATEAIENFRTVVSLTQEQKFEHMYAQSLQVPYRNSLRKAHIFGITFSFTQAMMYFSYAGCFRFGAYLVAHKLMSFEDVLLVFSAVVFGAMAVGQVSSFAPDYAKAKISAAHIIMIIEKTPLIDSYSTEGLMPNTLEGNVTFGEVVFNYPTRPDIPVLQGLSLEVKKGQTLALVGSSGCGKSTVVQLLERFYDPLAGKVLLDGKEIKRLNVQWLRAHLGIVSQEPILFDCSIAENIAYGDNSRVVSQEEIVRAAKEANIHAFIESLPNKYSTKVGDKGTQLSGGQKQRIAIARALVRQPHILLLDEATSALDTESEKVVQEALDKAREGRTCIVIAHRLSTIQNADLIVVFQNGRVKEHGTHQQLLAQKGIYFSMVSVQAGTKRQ

Take `O=C(c1ccccc1)N1CCc2c([nH]c3ccccc23)C1c1ccc(Br)cc1` (stereo not drawn): the “inhibition (INH)” value in data set [1] is “Active”. Moreover, the IC50 in data set [2] turned out to be 687 nM; in [3], 112 nM; in data set [6], 863 nM. Besides, the selectivity ratio at ABCG2 came to 7.7. Moreover, in [4], the Activity entry is “Dose-dependent effect”. Also, the GI50 at 72 h in data set [5] was 19400 nM; in data set [7], 20600 nM. For the same compound, the inhibition at 1 h, 10 µM on ABCB1 is < 25%. Besides, the Ratio in data set [8] and in [9] was 20 - 30 each time.
For `O=C(c1ccccc1)N1CCc2c([nH]c3ccccc23)C1c1ccccc1Br` (stereo not drawn), the Activity in [10] worked out at 40%. For the same compound, the IC50 in data set [2] is > 10000 nM. Also, at ABCB1, the inhibition at 1 h, 10 µM was < 25%.
As to `COc1ccc(C(=O)N2CCc3c([nH]c4ccccc34)C2c2ccc(Cl)c(Cl)c2)cc1` (stereo not drawn), the “inhibition (INH)” value in [1] is “Active”. In addition, the IC50 was found to be 233 nM in data set [2], 26 nM in data set [3], 285 nM in data set [6] and 237 nM in data set [12]. Besides, the solubility result in data set [11] is given as “Soluble”. Further, the selectivity ratio on ABCG2 turned out to be 11. The Activity result in data set [4] is reported as “Dose-dependent effect”. In addition, the GI50 at 72 h in data set [5] turned out to be 4830 nM; in data set [7] it was 4670 nM. The inhibition at 1 h, 10 µM at ABCB1 is < 25%. Besides, the Ratio entry in [8] and in [9] was “<=20” throughout.
With `COc1ccc2[nH]c3c(c2c1)CCN(C(=O)c1ccccc1)C3c1ccc(Cl)c(Cl)c1` (stereo not drawn), in data set [1], the “inhibition (INH)” value is “Active”. Besides, the IC50 in data set [2] was 382 nM; in data set [3], 29 nM; in data set [6] it was 299 nM. Further, the selectivity ratio on ABCG2 was 10.4. The Activity entry in data set [4] is reported as “Dose-dependent effect”. Besides, the results for the GI50 at 72 h in [5] and in [7] were 5270 nM and 4170 nM, respectively. Besides, the inhibition at 1 h, 10 µM on ABCB1 is < 25%. The Ratio result in [8] and in data set [9] was “<=20” each time.
`COc1cccc(C(=O)N2CCc3c([nH]c4ccccc34)C2c2ccc(Cl)c(Cl)c2)c1` (stereo not drawn): the “inhibition (INH)” value in data set [1] is reported as “Active”. For the same compound, the IC50 in [2] stood at 238 nM; in data set [3], 38 nM; in data set [6], 262 nM; in data set [12], 206 nM. For the same compound, the selectivity ratio on ABCG2 is 7. In addition, the Activity result in [4] is recorded as “Dose-dependent effect”. The figures for the GI50 at 72 h in data set [5] and in [7] were 6550 nM and 5820 nM, respectively. The inhibition at 1 h, 10 µM at ABCB1 is < 25%. In addition, the Ratio result in data set [8] and in [9] was “<=20” throughout.
Turning to `O=C(c1ccccc1)N1CCc2c([nH]c3ccccc23)C1c1ccc(C(F)(F)F)cc1` (stereo not drawn), in data set [13], the Activity is 80%. Also, the IC50 in data set [2] is > 10000 nM. On ABCB1, the inhibition at 1 h, 10 µM is < 25%.
Regarding `O=C(c1ccccc1)N1CCc2c([nH]c3ccccc23)C1c1ccccc1Cl` (stereo not drawn), in data set [10], the Activity amounted to 40%. The IC50 in data set [2] was > 10000 nM. Further, the inhibition at 1 h, 10 µM at ABCB1 was < 25%.
`O=C(c1ccccc1)N1CCc2c([nH]c3ccccc23)C1c1ccc(Cl)cc1` (stereo not drawn): in data set [1], the “inhibition (INH)” value is “Active”. Also, the IC50 in [2] was 741 nM; in [3], 60 nM; in [6] it was 560 nM; in data set [12], 784 nM. Moreover, the selectivity ratio on ABCG2 stood at 9.3. Further, the Activity result in data set [4] is “Dose-dependent effect”. The GI50 at 72 h in [5] was 16400 nM; in data set [7], 18100 nM. The inhibition at 1 h, 10 µM on ABCB1 is < 25%. Besides, the Ratio in data set [8] and in [9] was 20 - 30 in each case.
As for `O=C(c1ccccc1)N1CCc2c([nH]c3ccccc23)C1c1cccc([N+](=O)[O-])c1` (stereo not drawn), the Activity in data set [13] came out at 80%. For the same compound, the IC50 in data set [2] is > 10000 nM. On ABCB1, the inhibition at 1 h, 10 µM was < 25%.
With `O=C(c1ccccc1)N1CCc2c([nH]c3ccccc23)C1c1ccc(Cl)c(Cl)c1` (stereo not drawn), the “inhibition (INH)” value in data set [1] is reported as “Active”. For the same compound, the IC50 was 328 nM in data set [2], 31 nM in [3], 262 nM in data set [6] and 365 nM in data set [12]. Also, the selectivity ratio at ABCG2 came out at 8.4. In addition, the Activity entry in [4] is recorded as “Dose-dependent effect”. The figures for the GI50 at 72 h in data set [5] and in data set [7] were 7290 nM and 6950 nM, respectively. In addition, the inhibition at 1 h, 10 µM at ABCB1 is < 25%. Further, the Ratio entry in data set [8] and in data set [9] was “<=20” in each case.

Usually IC50 stands for the concentration at which inhibition is half-maximal. In general, GI50 refers to the concentration at which growth is held to half of that of the control. What is called inhibition is how much of the control response was suppressed.
